Assay outcomes (PubChem)
SIRT5 inh – SIRT5 desuccinylase inhibitors, primary screen, biochemical, fluorescence imaging, single point, set 5. inhibition, % at 15 µM. Purified SirT5, succinyl-peptide AMC, trypsin-coupled fluorescence. hit rate 1.1% among 330,000; in the data active = inhibition above about 15%
E-sel inducer – E-selectin induction in HUVECs, primary screen, imaging, HUVEC, immunofluorescence imaging, single point | AID 686992, 2013 | activation, % at 7.58 µM | P16581 | hit rate 0.37% among 260,000 | normalized: neutral wells 0, TNF-alpha wells 100;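 active = mean E-selectin-positive cell signal at least 10% of the positive control, reached in at least 60% of replicates, without over 20% cell loss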
Target sequence (P16581 whole entry, looked up): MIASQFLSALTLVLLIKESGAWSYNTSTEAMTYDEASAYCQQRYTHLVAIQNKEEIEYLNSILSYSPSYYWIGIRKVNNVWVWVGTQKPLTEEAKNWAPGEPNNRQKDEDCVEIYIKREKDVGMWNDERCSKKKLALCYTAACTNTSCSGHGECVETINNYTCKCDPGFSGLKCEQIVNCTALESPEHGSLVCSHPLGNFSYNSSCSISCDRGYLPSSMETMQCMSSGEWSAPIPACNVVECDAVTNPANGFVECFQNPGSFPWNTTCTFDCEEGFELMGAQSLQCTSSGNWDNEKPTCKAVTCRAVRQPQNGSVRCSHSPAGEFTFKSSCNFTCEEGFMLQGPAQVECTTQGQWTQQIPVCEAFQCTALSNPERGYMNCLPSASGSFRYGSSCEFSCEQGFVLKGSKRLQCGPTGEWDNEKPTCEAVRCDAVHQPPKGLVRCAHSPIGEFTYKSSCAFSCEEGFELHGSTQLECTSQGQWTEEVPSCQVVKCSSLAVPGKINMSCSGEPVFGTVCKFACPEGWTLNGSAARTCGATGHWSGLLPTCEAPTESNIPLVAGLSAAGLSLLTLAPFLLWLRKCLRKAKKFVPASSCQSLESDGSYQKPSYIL
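Assay system: HUVEC, human umbilical vein endothelial cells / Amount: 3,000 HUVEC/well / Controls: TNF-alpha positive control, DMSO neutral control / Compound dosing: single concentration / Medium: EGM-2 over gelatin coat / Evaluation: percent E-selectin-positive cells / Signal: immunofluorescence imaging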
S100A4 inh HTS – inhibitors of S100A4-myosin IIA peptide binding, primary screen, biochemical, fluorescence polarization, TAMRA-MyoIIA peptide; inhibition, % at 10.7 µM; hit rate 0.14% among 360,000;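 active = mean inhibition of at least 70% across replicates, with every replicate also reaching that level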
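Material: S100A4 monomer protein / Buffer or medium: 50 mM HEPES pH 7.2, 10 mM CaCl2, 100 mM KCl / Times: 5 min incubation before reading / Benchmarks: neutral control DMSO, positive control TFP / Reagent: labelled myosin peptide probe, 5 nM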
MLL AF4-AF9 inh – inhibitors of AF4 peptide binding to AF9, primary screen, biochemical, AlphaScreen, biotin-AF4 peptide, FLAG-AF9, single point. hit rate 0.47% among 350,000. Protein AF-9 (Homo sapiens), P42568. inhibition, % at 10 µM;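 active = every replicate reaching a set inhibition limit, whatever the replicate mean, cut at about 25% in these data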;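 note: 0% = plate neutral control median and 100% = total signal loss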
Ecoli rRNA inh – reduced GFP signal of wild-type E. coli, primary screen, bacterial rRNA inhibitor project, GFP/RFP fluorescence, OD600, single point; E. coli WT GFP vs humanized-ribosome RFP mutants, 24 h; active compounds read low; DMSO median 0, no signal -100; GFP signal change (wild-type ribosome), % (test concentration not listed); hit rate 1.6% among 350,000;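 active = significant combined selectivity score with lowered wild-type GFP, culture density cut under 30%, mutant RFP and density less affected; inactive = any of these conditions unmet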
ERAP1 inh – human ERAP1 aminopeptidase inhibitors, primary screen, biochemical, single point, plate reader; recombinant ERAP1, Leu-AMC fluorescence, 60 min; inhibition, % at 10.7 µM; hit rate 0.15% among 340,000;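 active = mean replicate inhibition of at least 30%, or all replicates individually reaching that 30% level; inactive = mean below 30% and not every replicate reaching it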;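 note: 0% = neutral control wells and 100% = L-leucinethiol positive control wells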
The depositor's hits bear a star; x = no result shown; ! = repeats disagree. A selection: hits, their analogues and other compounds. The true share with any hit is near 3.4%.

SMILES	SIRT5 inh	E-sel inducer	S100A4 inh HTS	MLL AF4-AF9 inh	Ecoli rRNA inh	ERAP1 inh
CN1/C(=C\C=C2/C(=O)Oc3ccccc3C2=O)C(C)(C)c2ccccc21	-5	5	178*	-1	23	-2
C[C@@H]1CN([C@H](C)CO)C(=O)c2cc(NC(=O)Nc3ccc(C(F)(F)F)cc3)ccc2O[C@H]1CN(C)C(=O)Nc1ccc2c(c1)OCO2	5	0	-5	3	-1	0
Cc1nnc(NC(=O)c2csc3c2CCC(C)C3)s1 (centres undefined)	-3	x	0	-3	20	-1
COc1cccc(C2CC(=O)NC(SC)=C2C#N)c1 (centres undefined)	4	4	-5	25*	-6	5
Cc1ccc(CNC(=O)C2CCCN(c3nc(C)cc(C)n3)C2)cc1 (centres undefined)	-2	-1	-2	-1	19	3
C[C@H](CO)N1C[C@H](C)[C@H](CN(C)C)Oc2ccc(NC(=O)Cn3cnnn3)cc2CC1=O	-2	x	-27	-1	12	-5
Cc1ccc(-c2c[n+](Cc3ccc(Cl)cc3)c3n2CCC3)cc1	40*	x	-10	-1	x	2
O=C(CSc1nnc(COc2cccc3cccnc23)o1)N1CCCC1	-4	x	5	1	-7	4
CCCNC(=O)N1CC2(C1)[C@H](c1ccccc1)[C@H](CO)N2C(=O)C1CC1	24*	0	5	-2	2	2
Cc1ccc(NC(=O)CCC(=O)N/N=C/c2ccc(O)cc2O)cc1	-3	x	-11	2	-12*	1
COCC(=O)N(C)C[C@H]1Oc2cc(C#Cc3ccccc3)ccc2S(=O)(=O)N([C@H](C)CO)C[C@@H]1C	2	0	10	2	-1	1
Cc1ccc(S(=O)(=O)Nc2ccc3c(c2)C(=O)N([C@H](C)CO)C[C@@H](C)[C@@H](CN(C)S(=O)(=O)c2ccccc2)OCCCC[C@@H](C)O3)cc1	21*	0	-8	-9	1	-2
CC(=O)c1c(C)[nH]c(C(=O)OCC(=O)N2CCc3ccccc3C2)c1C	-11	x	-2	-1	-22*	3
CCn1c(C)c2c([n+]1CC)CC(C)(C)CC2=O	-2	x	-2	-9	13	109*
O=C(CCCSc1nc2ccccc2s1)NCc1ccc2c(c1)OCO2	-1	0	0	-79	-28*	6
CCCCC(=O)Nc1nc2c(OC)ccc(OC)c2s1	-3	0	2	-1	-2	8
Cc1ccc(-c2ccc3c(c2)O[C@@H](CN(C)Cc2ccc(C(=O)O)cc2)[C@@H](C)CN([C@@H](C)CO)S3(=O)=O)cc1	0	0	-22	1	-3	-2
CCOc1ccc(-n2c(=S)sc3c(=O)[nH]c(SCC(=O)N4CCC(C)CC4)nc32)cc1	x	x	-17	x	-25*	4
O=C(CSc1nnc(COc2ccccc2)o1)N1CCOCC1	23*	x	-5	-32	-2	3
C[C@@H]1CN([C@H](C)CO)C(=O)c2cc(NC(=O)CCC(F)(F)F)ccc2O[C@@H]1CN(C)C(=O)Nc1ccc(F)cc1	-3	0	13	-1	1	-2
COC(=O)c1c(-c2ccc(OC)cc2)sc2cc(OC)c(OC)cc12	-5	0	0	2	-24*	1
O=C(N/N=C/c1ccco1)c1cc(-c2ccc(Br)s2)[nH]n1	-2	0	-5	x	0	4
CN1c2ccc(-c3ccccc3)cc2[C@@H]2[C@@H](CCN2C(=O)c2cccc(F)c2)[C@@H]1CO	6	0	130*	2	-19	4
COc1ccc(S(=O)(=O)N(C)C[C@@H]2Oc3c(NS(=O)(=O)c4ccc(F)cc4)cccc3C(=O)N([C@H](C)CO)C[C@H]2C)cc1	x	-3	x	x	-6	x
Cc1cc(C)cc(C(=O)Nc2ccc(N3CCCC3)cc2)c1	0	2	-6	12	-30*	0
SMILES	SIRT5 inh	E-sel inducer	S100A4 inh HTS	MLL AF4-AF9 inh	Ecoli rRNA inh	ERAP1 inh
O=C(Cc1cccnc1)N1CC(=O)N2[C@H](C1)[C@@H](c1ccc(-c3cccc(F)c3)cc1)[C@@H]2CO	x	x	x	x	-11	x
Cc1noc(C)c1S(=O)(=O)Nc1ccc2c(c1)C(=O)N([C@H](C)CO)C[C@@H](C)[C@@H](CN(C)S(=O)(=O)c1cccs1)OCCCC[C@@H](C)O2	x	x	x	x	-3	x
CN1OC[C@@H]2CN(S(=O)(=O)c3ccccc3)[C@H](c3ccc(N4CCCCC4)cc3)C[C@@H]21	-1	-8	-6	5	-8	x
CO[C@@H]1CN(C)C(=O)c2ccc(NC(C)=O)cc2OC[C@H](C)N(Cc2nccs2)C[C@H]1C	-3	0	48	0	-1	-1
C[C@@H]1CN([C@@H](C)CO)C(=O)c2cc(NC(=O)c3ccncc3)ccc2O[C@H]1CN(C)Cc1ccncc1	4	0	-5	-2	2	0
O=C1C(NS(=O)(=O)c2ccc(Cl)cc2)=C(N2CCCCC2)C(=O)c2ccccc21	-3	0	-3	40*	-45	0
O=C(NCCCN1CCOCC1)c1cc(-c2ccccc2)nc2ccccc12	1	x	-1	0	13	1
